The record followed here is paper PMC4617824 (Cancer research, 2014).

The target in one assay is 14-3-3ν (UniProt Q04917). As to the kind of experiment: TR-FRET titration. To be noted: reference: unphosphorylated T44 peptide; sites T44. On the technique in general: TR-FRET usually uses a lanthanide donor and a delayed reading to cut background.
Assay [1] relates to phosphorylated levels of GST-Cables1 (endogenous Akt). In kind it is cell-based. To be noted: for block of IGF-1-induced enhancement of GST-Cables1 phosphorylation: 10 μM inhibitor 1 h, then 100 ng/ml IGF 15 min, serum-starved cells.
Assay [2] has as its system phosphorylation of Cables1 at T44 and T150. Kind of assay: A549 xenograft tumors: Cables1 phosphorylation. It is filed as in vivo, lung cancer A549 xenograft mouse model. To be noted: Figure S1.
Assay [3] concerns Akt phosphorylation at T473 (Akt pT473). As to the kind of experiment: A549 xenograft tumors: Akt phosphorylation. It is filed as in vivo, lung cancer A549 xenograft mouse model. To be noted: compared with vehicle, Figure S1.
Assay [4] deals with Cables1 binding to 14-3-3 (GST-Cables1 / His-14-3-3γ). The following applies: COS7 lysates expressing GST-Cables1 and His-14-3-3γ, 0.5 h, room temperature. Summed up: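 COS7 cells co-expressing His-14-3-3γ and GST-Cables1 were lysed. Lysates were incubated 0.5 h at room temperature with calf intestinal phosphatase, with phosphatase inhibitors (5 mM Na4P2O7, 5 mM NaF, 5 mM Na3VO4), or untreated. His-14-3-3γ complexes were captured on nickel-charged resin (2 h, 4°C), washed, and eluted by boiling in SDS sample buffer. GST-Cables1 was detected by Western blot.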

UniProt Q04917, sequence (Q04917 whole entry, looked up): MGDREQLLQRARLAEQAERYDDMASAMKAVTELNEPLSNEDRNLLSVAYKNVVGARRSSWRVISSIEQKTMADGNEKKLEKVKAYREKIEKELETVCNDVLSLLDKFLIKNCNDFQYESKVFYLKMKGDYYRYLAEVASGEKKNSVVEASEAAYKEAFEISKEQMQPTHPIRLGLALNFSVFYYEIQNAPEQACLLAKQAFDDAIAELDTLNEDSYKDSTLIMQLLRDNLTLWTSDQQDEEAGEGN

As for “Cables1 (from UniProt Q8TDN4-2) pT44 peptide”, the “binding against the reference” value in the assay with 14-3-3ν is on record as “stronger”.
Turning to `O.O=C(O)C(F)(F)F.O=c1[nH]c2ccccc2n1C1CCN(Cc2ccc(-c3nc4cc5[nH]cnc5cc4nc3-c3ccccc3)cc2)CC1` [AKT1/2 inhibitor], the “block of IGF-1-induced enhancement of GST-Cables1 phosphorylation” value in assay [1] is “totally blocked”.
In the case of IGF-1: IGF-1, Sigma-Aldrich, in assay [1] (100 ng/ml IGF, 15 min, cells serum-starved 24 h, GST pull-down, Western blot), the “phosphorylated levels of GST-Cables1” value is listed as “markedly enhanced”.
Regarding `CC(C)n1nc(-c2ccc3oc(N)nc3c2)c2c(N)ncnc21` [INK128], the “phosphorylation of Cables1 at T44 in tumors” value in assay [2] (pT44, compared with vehicle) is “decreased”. The “phosphorylation of Cables1 at T150 in tumors” value in assay [2] (pT150, compared with vehicle) is given as “decreased”. Also, the “Akt pT473 level in tumors” value in assay [3] is on record as “reduced”.
With `O=c1cc(N2CCOCC2)oc2c(-c3ccccc3)cccc12` [LY294002], the “block of IGF-1-induced enhancement of GST-Cables1 phosphorylation” value in assay [1] is “totally blocked”.

B1: CIP: calf intestinal phosphatase (protein, UniProt P19111 20-506, looked up)
Intestinal-type alkaline …: LVPVEEEDPAFWNRQAAQALDVAKKLQPIQTAAKNVILFLGDGMGVPTVTATRILKGQMNGKLGPETPLAMDQFPYVALSKTYNVDRQVPDSAGTATAYLCGVKGNYRTIGVSAAARYNQCKTTRGNEVTSVMNRAKKAGKSVGVVTTTRVQHASPAGAYAHTVNRNWYSDADLPADAQMNGCQDIAAQLVNNMDIDVILGGGRKYMFPVGTPDPEYPDDASVNGVRKRKQNLVQAWQAKHQGAQYVWNRTALLQAADDSSVTHLMGLFEPADMKYNVQQDHTKDPTLQEMTEVALRVVSRNPRGFYLFVEGGRIDHGHHDDKAYMALTEAGMFDNAIAKANELTSELDTLILVTADHSHVFSFGGYTLRGTSIFGLAPSKALDSKSYTSILYGNGPGYALGGGSRPDVNDSTSEDPSYQQQAAVPQASETHGGEDVAVFARGPQAHLVHGVEEETFVAHIMAFAGCVEPYTDCNLPAPTTATSIPD
As to B1, the “Cables1 binding to 14-3-3 after CIP treatment” value in assay [4] is “reduced”.
